One block for each molecule: values may come before it.
Key:
Assay type in all cases: ADME, organism-based
Mus musculus [1] = assay: Biodistribution of compound (oxidized form) in heart tissue, animals were sacrificed 60 minutes after dosing, in DMSO solution; conditions: in vivo, 1 h
How it was run: (§1)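 In female C3H HenMTV⁻ mice (6-8 weeks, 22-25 g; three per time point), compound was injected ip as 500 µL of 40 mM solution. Animals were killed 10 or 60 min later. Brain, heart, liver, kidney, spleen and blood were removed and each homogenized in ice-cold PBS. Nitroxide (oxidized form) was quantified by EPR signal intensity in the half of each homogenate not treated with ferricyanide.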

Mus musculus [2] = assay: Biodistribution of compound (oxidized form) in brain tissue, animals were sacrificed 60 minutes after dosing, in DMSO solution; conditions: in vivo, 1 h; how it was run: as §1
Mus musculus [3] = assay: Biodistribution of compound (oxidized form) in blood tissues, animals were sacrificed 60 minutes after dosing, in DMSO solution; conditions: in vivo, 1 h; how it was run: as §1
Mus musculus [4] = assay: Biodistribution of compound (oxidized form) in heart tissue, animals were sacrificed 10 minutes after dosing, in DMSO sol.; conditions: in vivo; how it was run: as §1
Mus musculus [5] = assay: Biodistribution of compound (oxidized form) in liver tissue, animals were sacrificed 10 minutes after dosing, in DMSO sol.; conditions: in vivo; how it was run: as §1
Mus musculus [6] = assay: Biodistribution in mice as total concentration of both oxidized and reduced forms in kidney and animals were sacrificed 10 minutes after ip dosing, in DMSO solution; conditions: in vivo
How it was run: (§2)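 Female C3H HenMTV⁻ mice (6-8 weeks old, 22-25 g; three per time point) were given an ip injection of 500 µL of 40 mM compound. They were euthanized at 10 or 60 min. Brain, heart, liver, kidney, spleen and blood were excised and each homogenized in ice-cold PBS. One half of each homogenate received K₃[Fe(CN)₆] (final 1 mM) to oxidize hydroxylamine to nitroxide. Total nitroxide plus hydroxylamine was read from EPR signal intensity.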

Mus musculus [7] = assay: Biodistribution of compound (oxidized form) in spleen tissues, animals were sacrificed 60 minutes after dosing, in DMSO solution; conditions: in vivo, 1 h; how it was run: as §1
Mus musculus [8] = assay: Biodistribution in mice, total concentration of both oxidized and reduced forms in brain tissues, animals were sacrificed 60 minutes after dosing, in DMSO; conditions: in vivo, 1 h; how it was run: as §2
Mus musculus [9] = assay: Biodistribution of compound (oxidized form) in spleen tissue, animals were sacrificed 10 minutes after dosing, in DMSO solution; conditions: in vivo; how it was run: as §1
Mus musculus [10] = assay: Biodistribution of compound (oxidized form) in liver tissues, animals were sacrificed 60 minutes after dosing, in DMSO solution; conditions: in vivo, 1 h; how it was run: as §1
Mus musculus [11] = assay: Biodistribution of compound (oxidized form) in kidney tissue, animals were sacrificed 10 minutes after dosing, in DMSO solution; conditions: in vivo; how it was run: as §1
Mus musculus [12] = assay: Biodistribution of compound (oxidized form) in brain tissue, animals were sacrificed 10 minutes after dosing, in DMSO sol.; conditions: in vivo; how it was run: as §1
Mus musculus [13] = assay: Biodistribution of compound (oxidized form) in blood tissue, animals were sacrificed 10 minutes after dosing, in DMSO solution; conditions: in vivo; how it was run: as §1
Mus musculus [14] = assay: Biodistribution of compound (oxidized form) in kidney tissue, animals were sacrificed 60 minutes after dosing, in DMSO solution; conditions: in vivo, 1 h; how it was run: as §1
Mus musculus [15] = assay: Biodistribution of compound (total concentration of both oxidized and reduced forms) in kidney tissues, animals were sacrificed 60 minutes after dosing, in DMSO; conditions: in vivo, 1 h
How it was run: (§3)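 Female C3H HenMTV⁻ mice (6-8 weeks old, 22-25 g; three per time point) got one i.p. injection of 500 µL of 40 mM compound. They were euthanized at 10 or 60 min. Organs and blood were excised and homogenized separately in ice-cold PBS. One half of each homogenate received K₃[Fe(CN)₆] (final 1 mM) to oxidize hydroxylamine. Total nitroxide plus hydroxylamine was quantified by EPR signal intensity.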

Mus musculus [16] = assay: Biodistribution in mice as total concentration of both oxidized and reduced forms in spleen and animals were sacrificed 10 minutes after ip dosing, in DMSO solution; conditions: in vivo; how it was run: as §2
Mus musculus [17] = assay: Biodistribution of compound (total concentration of both oxidized and reduced forms) in heart tissues, animals were sacrificed 60 minutes after dosing, in DMSO; conditions: in vivo, 1 h; how it was run: as §3
Mus musculus [18] = assay: Biodistribution of compound (total concentration of both oxidized and reduced forms) in liver tissues, animals were sacrificed 60 minutes after dosing, in DMSO; conditions: in vivo, 1 h; how it was run: as §3
Mus musculus [19] = assay: Biodistribution of compound (oxidized form) in brain tissues, animals were sacrificed 10 minutes after dosing, in DMSO solution; conditions: in vivo; how it was run: as §1
Mus musculus [20] = assay: Biodistribution of compound (total concentration of both oxidized and reduced forms) in spleen tissues, animals were sacrificed 60 minutes after dosing, in DMSO; conditions: in vivo, 1 h; how it was run: as §3
Mus musculus [21] = assay: Biodistribution of compound (total concentration of both oxidized and reduced forms) in blood tissues, animals were sacrificed 60 minutes after dosing, in DMSO; conditions: in vivo, 1 h; how it was run: as §3
Mus musculus [22] = assay: Biodistribution of compound (total concentration of both oxidized and reduced forms) in heart tissues, animals were sacrificed 10 minutes after dosing, in DMSO; conditions: in vivo; how it was run: as §3
Mus musculus [23] = assay: Biodistribution in mice as total concentration of both oxidized and reduced forms in blood and animals were sacrificed 10 minutes after ip dosing, in DMSO solution; conditions: in vivo; how it was run: as §2
Mus musculus [24] = assay: Biodistribution in mice as total concentration of both oxidized and reduced forms in liver and animals were sacrificed 10 minutes after ip administration in DMSO solution; conditions: in vivo; how it was run: as §2
Mus musculus [25] = species: Mus musculus; assay: Biodistribution of compound (oxidized form) in liver tissue; conditions: in vivo; how it was run: as §1
Mus musculus [26] = assay: Biodistribution of compound (total concentration of both oxidized and reduced forms) in kidney tissues, animals were sacrificed 60 minutes after dosing in DMSO; conditions: in vivo, 1 h; how it was run: as §3
Mus musculus [27] = species: Mus musculus; assay: Biodistribution of compound (total concentration of both oxidized and reduced forms) in blood; conditions: in vivo; how it was run: as §3
Mus musculus [28] = species: Mus musculus; assay: Biodistribution of compound (total concentration of both oxidized and reduced forms) in brain tissues; conditions: in vivo; how it was run: as §3
Mus musculus [29] = species: Mus musculus; assay: Biodistribution of compound (total concentration of both oxidized and reduced forms) in spleen; conditions: in vivo; how it was run: as §3
Mus musculus [30] = species: Mus musculus; assay: Biodistribution of compound (oxidized form) in blood tissue; conditions: in vivo; how it was run: as §1
Mus musculus [31] = species: Mus musculus; assay: Biodistribution of compound (total concentration of both oxidized and reduced forms) in kidney; conditions: in vivo; how it was run: as §3
Mus musculus [32] = species: Mus musculus; assay: Biodistribution of compound (oxidized form) in kidney tissue; conditions: in vivo; how it was run: as §1
Mus musculus [33] = assay: Biodistribution of compound (oxidized form) in blood tissues, animals were sacrificed 60 minutes after dosing, in DMSO; conditions: in vivo, 1 h; how it was run: as §1
Mus musculus [34] = species: Mus musculus; assay: Biodistribution of compound (oxidized form) in brain tissue of mice; conditions: in vivo; how it was run: as §1
Mus musculus [35] = species: Mus musculus; assay: Biodistribution of compound (oxidized form) in heart tissue of mice; conditions: in vivo; how it was run: as §1
Mus musculus [36] = assay: Biodistribution of compound (oxidized form) in brain tissue, animals were sacrificed 60 minutes after dosing, in DMSO; conditions: in vivo, 1 h; how it was run: as §1
Mus musculus [37] = assay: Biodistribution of compound (total concentration of both oxidized and reduced forms) in spleen tissues, animals were sacrificed 60 minutes after dosing in DMSO; conditions: in vivo, 1 h; how it was run: as §3
Mus musculus [38] = assay: Biodistribution of compound (oxidized form) in kidney tissue, animals were sacrificed 60 minutes after dosing, in DMSO; conditions: in vivo, 1 h; how it was run: as §1
Mus musculus [39] = species: Mus musculus; assay: Biodistribution of compound (total concentration of both oxidized and reduced forms) in liver; conditions: in vivo; how it was run: as §3
Mus musculus [40] = assay: Biodistribution of compound (oxidized form) in spleen tissues, animals were sacrificed 60 minutes after dosing, in DMSO; conditions: in vivo, 1 h; how it was run: as §1
Mus musculus [41] = assay: Biodistribution of compound (total concentration of both oxidized and reduced forms) in brain tissues, animals were sacrificed 60 minutes after dosing, in DMSO; conditions: in vivo, 1 h; how it was run: as §3
Mus musculus [42] = species: Mus musculus; assay: Biodistribution of compound (oxidized form) in spleen tissue; conditions: in vivo; how it was run: as §1
Mus musculus [43] = species: Mus musculus; assay: Biodistribution of compound (total concentration of both oxidized and reduced forms) in heart tissues; conditions: in vivo; how it was run: as §3
Mus musculus [44] = assay: Biodistribution of compound (oxidized form) in liver tissues, animals were sacrificed 60 minutes after dosing, in DMSO; conditions: in vivo, 1 h; how it was run: as §1
Mus musculus [45] = assay: Biodistribution of compound (oxidized form) in heart tissue, animals were sacrificed 60 minutes after dosing, in DMSO; conditions: in vivo, 1 h; how it was run: as §1

- Biodistribution (Mus musculus [1]): 0 nM (g of tissue)-1
- Biodistribution (Mus musculus [2]): 5 nM (g of tissue)-1
- Biodistribution (Mus musculus [3]): 0 nM (g of tissue)-1
- Biodistribution (Mus musculus [4]): 0 nM (g of tissue)-1
- Biodistribution (Mus musculus [5]): 0 nM (g of tissue)-1
- Biodistribution (Mus musculus [6]): 400 nM (g of tissue)-1
- Biodistribution (Mus musculus [7]): 0 nM (g of tissue)-1
- Biodistribution (Mus musculus [8]): 25 nM (g of tissue)-1
- Biodistribution (Mus musculus [9]): 0 nM (g of tissue)-1
- Biodistribution (Mus musculus [10]): 0 nM (g of tissue)-1
- Biodistribution (Mus musculus [11]): 0 nM (g of tissue)-1
- Biodistribution (Mus musculus [12]): 2 nM (g of tissue)-1
- Biodistribution (Mus musculus [13]): 0 nM (g of tissue)-1
- Biodistribution (Mus musculus [14]): 0 nM (g of tissue)-1
- Biodistribution (Mus musculus [15]): 25 nM (g of tissue)-1
- Biodistribution (Mus musculus [16]): 100 nM (g of tissue)-1
- Biodistribution (Mus musculus [17]): 25 nM (g of tissue)-1
- Biodistribution (Mus musculus [18]): 30 nM (g of tissue)-1
- Biodistribution (Mus musculus [19]): 0 nM (g of tissue)-1
- Biodistribution (Mus musculus [20]): 25 nM (g of tissue)-1
- Biodistribution (Mus musculus [21]): 25 nM (g of tissue)-1
- Biodistribution (Mus musculus [22]): 100 nM (g of tissue)-1
- Biodistribution (Mus musculus [23]): 100 nM (g of tissue)-1
- Biodistribution (Mus musculus [24]): 50 nM (g of tissue)-1
Compound: COC(=O)C1CC(C)(C)N(OC(C)=O)C1(C)C (stereo not drawn)

- Biodistribution (Mus musculus [25]): 100 nM (g of tissue)-1
- Biodistribution (Mus musculus [26]): 2500 nM (g of tissue)-1
- Biodistribution (Mus musculus [27]): 750 nM (g of tissue)-1
- Biodistribution (Mus musculus [28]): 0 nM (g of tissue)-1
- Biodistribution (Mus musculus [29]): 750 nM (g of tissue)-1
- Biodistribution (Mus musculus [30]): 50 nM (g of tissue)-1
- Biodistribution (Mus musculus [31]): 2500 nM (g of tissue)-1
- Biodistribution (Mus musculus [32]): 50 nM (g of tissue)-1
- Biodistribution (Mus musculus [17]): 250 nM (g of tissue)-1
- Biodistribution (Mus musculus [33]): 20 nM (g of tissue)-1
- Biodistribution (Mus musculus [34]): 0 nM (g of tissue)-1
- Biodistribution (Mus musculus [35]): 10 nM (g of tissue)-1
- Biodistribution (Mus musculus [18]): 250 nM (g of tissue)-1
- Biodistribution (Mus musculus [36]): 0 nM (g of tissue)-1
- Biodistribution (Mus musculus [21]): 400 nM (g of tissue)-1
- Biodistribution (Mus musculus [37]): 150 nM (g of tissue)-1
- Biodistribution (Mus musculus [38]): 40 nM (g of tissue)-1
- Biodistribution (Mus musculus [39]): 250 nM (g of tissue)-1
- Biodistribution (Mus musculus [40]): 20 nM (g of tissue)-1
- Biodistribution (Mus musculus [41]): 0 nM (g of tissue)-1
- Biodistribution (Mus musculus [42]): 40 nM (g of tissue)-1
- Biodistribution (Mus musculus [43]): 250 nM (g of tissue)-1
- Biodistribution (Mus musculus [44]): 20 nM (g of tissue)-1
- Biodistribution (Mus musculus [45]): 5 nM (g of tissue)-1
Compound: CC(=O)OCOC(=O)C1CC(C)(C)N(OC(C)=O)C1(C)C (stereo not drawn)

Reference: ChEMBL document CHEMBL1135423, “Acyl-protected hydroxylamines as spin label generators for EPR brain imaging” (J Med Chem, 2002)
